Tb hexokinase: Trypanosoma brucei hexokinase 1 inhibitors, primary screen, biochemical, G6PDH-coupled NADH absorbance, MLSCN library; 0.11% of 220,000 active; recombinant TbHK1, G6PDH-coupled NADH A340; AID 1430, 2008; hexokinase 1 [Trypanosoma brucei]; inhibition, % at 10 µM;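 active means inhibition of 50% or more in the single-dose primary screen; inactive means inhibition below 50%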
MDM2 E3 inh: MDM2-luciferase reporter signal enhancers, primary screen, MDM2 E3 ligase inhibitor project, cell-based, luminescence, 1536-well. cell-based MDM2 ubiquitination luciferase reporter, 2 h; 0 = plate control, 100 = twice control, blank-subtracted. signal enhancement, % at 5 µM. 0.11% of 210,000 active. AID 1230, 2008;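 active means signal enhancement of 30% or more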;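 further: luminescence tracks abundance of the self-degrading MDM2-luciferase fusion protein; higher signal means inhibition of MDM2 E3 ligase activity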
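Material: stable MDM2–luciferase fusion reporter cells / Quantity: 2000 cells/well / Dosing: single 5 µM compound dose, 0.2% final DMSO / Buffer or medium: DMEM / Schedule: 4 h cell settling then 2 h compound exposure, 37 °C / Detection: luminescence with SteadyLite reagent, 15 min at room temperature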
Wee1 stabilizer: Wee1 degradation inhibitors, primary screen, cell-based, HeLa, Wee1K328M-luciferase, luminescence; Wee1-like protein kinase (Homo sapiens), P30291; AID 1321, 2008; HeLa Luc-Wee1K328M stability; 100% = proteasome inhibitor MG132 effect; reporter increase, % at 5 µM; 1.2% of 220,000 active;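 active means activation above the mean of all tested compounds plus 3 SD, set per screening run, cut at about 8.8% in these data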;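 further: cells exposed to compound for 20 h before luminescence read; 0% = DMSO alone and 100% = MG132 at 30 µM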
14-3-3 Bad PPI: inhibitors of 14-3-3 zeta/Bad binding, primary screen, biochemical, TR-FRET, bovine 14-3-3 zeta; 14-3-3 protein zeta/delta (Bos taurus), P63103; TR-FRET 14-3-3zeta/Dy647-pBad peptide displacement, 1 h; inhibition, % at 21.7 µM; 0.71% of 220,000 active; AID 781, 2007;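 active means inhibition above about 70%, limit read from the data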;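 further: 0% = full 14-3-3 plus peptide FRET controls and 100% = background without 14-3-3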
Hck-Nef inh: inhibitors of Nef-activated human Hck kinase, primary screen, biochemical, Z-Lyte FRET, 384-well, Hck-YEEI. 0.68% of 220,000 active. Recombinant Hck-YEEI plus Nef, Z-Lyte FRET kinase assay. Tyrosine-protein kinase HCK (Homo sapiens), P08631. AID 463187, 2010. inhibition, % at 20 µM;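 active means Hck-Nef kinase inhibition above about 50%, limit read from the data; inactive means inhibition below that limit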;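 further: 0% = DMSO with Hck plus Nef and 100% = Hck alone without Nef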
Target sequence (P08631 whole entry, looked up): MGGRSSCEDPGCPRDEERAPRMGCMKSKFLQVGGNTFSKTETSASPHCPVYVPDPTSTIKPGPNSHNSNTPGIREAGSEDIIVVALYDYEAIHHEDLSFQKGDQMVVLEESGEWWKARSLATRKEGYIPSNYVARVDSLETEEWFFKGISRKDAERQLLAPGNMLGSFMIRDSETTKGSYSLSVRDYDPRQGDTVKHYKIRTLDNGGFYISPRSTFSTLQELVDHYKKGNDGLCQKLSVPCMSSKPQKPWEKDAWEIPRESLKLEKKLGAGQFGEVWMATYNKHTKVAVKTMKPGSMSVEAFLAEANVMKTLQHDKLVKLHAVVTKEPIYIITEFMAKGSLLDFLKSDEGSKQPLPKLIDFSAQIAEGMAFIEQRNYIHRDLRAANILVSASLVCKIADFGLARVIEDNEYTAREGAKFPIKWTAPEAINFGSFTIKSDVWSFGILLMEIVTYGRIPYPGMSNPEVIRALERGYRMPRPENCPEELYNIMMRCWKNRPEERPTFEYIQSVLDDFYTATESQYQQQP
Active calls of the source: *; . = not tested or not shown; [ ] = another dose, or the depositor's remark. Hits are enriched below; roughly 2.7% of the tested compounds scored in any of these assays.

SMILES	Tb hexokinase	MDM2 E3 inh	Wee1 stabilizer	14-3-3 Bad PPI	Hck-Nef inh
O=C(CN1CCN(Cc2ccccc2)CC1)N/N=C/c1ccccc1F	-6.1	1.8	-1.4	4.2	16.8
Cc1cc(OCC(=O)Nn2cnnc2)ccc1Br	-1.4	-20.3	3.3	-13.2	-1.9
Cc1cccc(-n2cnc(C(=O)NNC(=S)Nc3ccc(Cl)cc3)c2)n1	2.4	-4.9	0.8	-9.2	-0.4
COc1ccc(S(=O)(=O)NN(C)c2ncc(C(F)(F)F)cc2Cl)cc1	-1.4	35.9*	-3.7	-11.8	19.6
COc1ccc(C(=O)c2sc3nc(-c4ccccc4)ccc3c2N)cc1OC	-16.2	-7.4	-1.9	84.0*[fluorescence artefact?]	-1.6
NCCOc1ccccc1-c1ccccc1	0.0	-12.6	5.4	1.1	0.6
COc1cc(NC(=O)c2cc3sccc3n2C)cc(OC)c1	-5.5	-6.5	9.0*	-5.0	1.0
CCCN1C(=O)SC(CC(=O)Nc2ccc(Br)cc2)C1=O (stereo not given)	-1.2	-0.9	-1.0	5.6	0.9
O=C1NC(=S)S/C1=C\c1ccc(SCc2ccco2)o1	38.0	-3.8	1.4	47.3	84.9*
CC(=NCc1cccc(Cl)c1)c1nc(-c2ccco2)oc1O	-28.5	-15.7	9.4*	-2.1	-3.3
COc1ccc(OCC(=O)Nc2cc(-c3nn(C)c(=O)c4ccccc34)ccc2N2CCOCC2)cc1	-4.1	.	1.7	3.3	10.9
CN1CCN(C(=S)Nc2cc([N+](=O)[O-])ccc2Cl)CC1	1.3	30.9*	-0.6	1.0	3.4
CCOC(=O)N1CCN(C(=O)C2CCCN(S(=O)(=O)c3cc(C)ccc3OC)C2)CC1 (stereo not given)	0.0	78.6*	1.0	-2.9	0.8
O=C1c2ccccc2C(=O)C1c1nccc2ccccc12	-4.3	-73.2	10.4*	59.5	3.1
CC1CCC(C(C)C)C(OCC(O)CN2CCOCC2)C1 (stereo not given)	3.4	-13.6	-0.5	14.6	-19.5
CCn1c(COc2ccccc2C)nnc1SCC(=O)O	3.4	-4.2	-1.6	-0.3	0.4
Cc1ccsc1C1Nc2ccccc2C(=O)N1O (stereo not given)	-16.6	14.5	9.0*	-10.5	3.3
CCCCSc1nn[nH]n1	1.7	-9.0	3.3	76.0*	5.3
Nc1ccc2nc(-c3cccs3)[nH]c2c1	-38.3	4.2	3.2	-10.6	6.6
Cc1ncc([N+](=O)[O-])n1CC(=O)NCCc1ccccc1	-8.2	-19.1	1.9	2.5	2.8
O=C1OCCN1C(=O)[C@H]1[C@H](c2ccc([N+](=O)[O-])cc2)C(c2cccc(Cl)c2)=NN1c1ccccc1	-17.1	.	10.1*	8.1	-9.7
Cc1c(NC(=S)NC(=O)C(C)(C)C)c(=O)n(-c2ccccc2)n1C	-1.6	3.1	-0.9	-3.3	-1.2
CCOc1ccc(NC(=O)c2ccc(F)c(S(=O)(=O)N3CCN(c4ccccn4)CC3)c2)cc1	0.1	-17.7	-2.4	75.1*	-1.0
COCCN(C(=O)CNC(=O)c1cccs1)C(C(=O)NC1CCCC1)c1cccs1 (stereo not given)	-2.7	-13.7	9.8*	4.3	0.4
CC(C)C(C(=O)O)N1C(=O)/C(=C/c2cccn2C)SC1=S (stereo not given)	7.6	3.5	-3.0	2.1	2.6
SMILES	Tb hexokinase	MDM2 E3 inh	Wee1 stabilizer	14-3-3 Bad PPI	Hck-Nef inh
O=C(Nc1ccccn1)c1cc2cc([N+](=O)[O-])ccc2s1	-7.8	-33.5	9.4*	46.6	20.1
O=C(NC(NC1CCS(=O)(=O)C1)C(=O)c1ccccc1)c1ccc(Cl)cc1 (stereo not given)	-4.0	-9.5	-1.9	-11.3	-0.2
CN1CCN(C(=S)c2ccc([N+](=O)[O-])cc2)CC1	-11.0	7.6	8.8	-4.1	1.1
CCCCNC(c1ccccc1)c1ccncc1 (stereo not given)	-9.4	-5.6	1.4	71.2*	-1.1
NC(=O)c1ccc(NC(=O)c2ccc(CN3CCOCC3)cc2)cc1	-5.9	-8.0	0.8	1.8	1.5
NS(=O)(=O)c1cccc(NC(=O)Cn2cnc3ccccc3c2=O)c1	-9.4	.	1.8	-8.1	0.1
CC(C)NC(=O)c1cc2n(n1)C(C(F)(F)F)CC(c1ccco1)N2 (stereo not given)	2.8	2.1	2.3	-0.2	-10.5
CC1CCC(NC(=O)c2ccc(NC(=O)c3ccc(=O)[nH]c3)cc2)CC1 (stereo not given)	3.5	.	-0.5	-2.2	-3.5
CCOc1ccc(NC(=O)c2sc(NC(C)=O)c(C(=O)OC)c2C)cc1	3.0	-27.2	-4.1	5.9	10.7
CCOc1ccc2nc(Cl)c(C3CC(c4ccco4)=NN3S(=O)(=O)c3ccccc3)cc2c1 (stereo not given)	-5.9	12.7	0.0	0.0	59.1*
Cc1c(C)c2cc(Cl)c(O)c(CN(C)C)c2oc1=O	-20.3	-1.8	2.6	-1.8	87.4*
CCOc1ccc(N2C(=O)Nc3ccccc3C2(O)C(=O)NCc2ccc(C)cc2)cc1 (stereo not given)	-5.8	6.7	11.6*	-7.1	22.0
O=C(NC1CC1)c1sc2cc([N+](=O)[O-])ccc2c1Cl	-11.9	0.0	1.2	5.5	5.2
O=C1CC(c2ccccc2)CC(O)=C1C=Nc1ccc(O)cc1 (stereo not given)	-16.5	2.3	-1.4	-8.0	14.1
Cc1ccc(N=Nc2ccc(O)c(/C=N\NC(=O)c3ccc(N)cc3)c2)cc1C	-81.2	4.5	9.5*	85.0*[fluorescence artefact?]	34.5
COc1cccc2cc(C(C)OC(=O)Nc3ccc(C)cc3)oc12 (stereo not given)	1.6	-10.4	9.1*	-20.4	-11.3
Cc1cccc(N=C2NC(=O)/C(=C/C=C/c3ccco3)S2)c1	-2.6	-5.8	1.6	2.3	28.9
COc1ccc(CCNC(=O)Cn2c([N+](=O)[O-])cnc2C)cc1OC	-10.0	0.2	10.8*	-0.5	20.5
CC(NC(=O)CCl)c1ccccc1Br (stereo not given)	-2.1	.	1.8	-5.0	8.7
Cc1ccc(S(=O)(=O)NCC(=O)NCC(=O)OC(C(=O)NC(N)=O)C(C)C)cc1C (stereo not given)	-10.8	.	1.7	5.2	20.0
CCCn1c(=N)c(C#N)cc2c(=O)n3ccccc3nc21	-11.9	-3.3	-1.5	2.5	60.4*
COCCn1c(-c2ccco2)nc2nc3ccccc3nc21	-14.7	4.5	-1.4	2.3	119.6*
COc1cc(C(=O)NNC(=S)NC(=O)/C=C/c2ccccc2)cc(OC)c1OC	-17.9	4.2	-0.6	-16.0	-4.3
O=C(/C=C\c1ccc(-c2ccccc2)o1)c1ccccc1	5.5	-9.2	8.8*	7.4	1.8

Source: PubChem (several laboratories)
